# The list is not random: actives were taken first. Their share in the collection is about 3.7%.
# hERG rescue: hERG rescue from dofetilide block, primary screen, cell-based, CHO-hERG, FluxOR thallium flux, dofetilide IC70 | dofetilide IC70 present | activation (rescue from dofetilide block), less the hit threshold, % at 10 µM | Voltage-gated inwardly rectifying potassium channel KCNH2 (Homo sapiens), Q12809 | 310,000 tested, 0.51% active;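 active means activation above the mean of controls blocked by dofetilide plus 5 SD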;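 further: thallium influx through hERG after potassium depolarization seen as dye fluorescence rise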
# KCNK9 inh: KCNK9 potassium channel inhibitors, primary screen, HEK293 cells, thallium flux; FluxOR thallium flux fluorescence; active compounds read low; B-score at 10 µM; 310,000 tested, 1.2% active;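 active means ratio B-score over 3 SD below the library mean, with starting fluorescence within 5 SD of its mean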;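 further: negative B-score means less thallium flux so channel inhibition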
# KCNK3 block: human KCNK3 channel inhibitors, primary screen, CHO cells, FluxOR thallium flux, B-score | Potassium channel subfamily K member 3 (Homo sapiens), O14649 | FluxOR fluorescence; active compounds read low | B-score at 10 µM | 340,000 tested, 0.84% active;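 active means B-score under library mean minus 4 SD, starting fluorescence ratio at most library mean plus 5 SD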;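 further: more negative B-score means stronger inhibition of thallium flux through KCNK3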
# KCNQ1 inh: inhibitors of human KCNQ1 channel, primary screen, cell-based, thallium flux, high-throughput; Potassium voltage-gated channel subfamily KQT member 1 (Homo sapiens), P51787; CHO-K1 KCNQ1, FluxOR thallium flux fluorescence; active compounds read high; B-score at 10 µM; 310,000 tested, 1.3% active; AID 2642, 2010;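 active means compounds whose thallium flux B-score, printed positive for inhibition, exceeds three library SD while starting fluorescence stays within three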;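 further: channel opened by potassium depolarization with thallium stimulus after 20 min compound exposure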
# KCNQ1 act: potentiators or activators of KCNQ1 channel, primary screen, cell-based, thallium flux, high-throughput | Potassium voltage-gated channel subfamily KQT member 1 (Homo sapiens), P51787 | B-score at 10 µM | 310,000 tested, 0.35% active | CHO-K1 KCNQ1, thallium flux FluxOR fluorescence; active compounds read high;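 active means fluorescence ratio B-score, a plate-corrected score, at least three library SD, with initial intensity B-score within 5 SD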
#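 Test system: CHO-K1 cells stably expressing KCNQ1 / Medium: assay buffer / Also added: depolarizing K+/Tl+ stimulus, K2SO4 and Tl2SO4 each 12.5 mM in 5x stock / Incubation: 90 min dye loading and 20 min compound exposure, both at room temperature / Signal: thallium influx via FluxOR fluorescence, kinetic imaging / Evaluation: B score of baseline-normalized fluorescence ratio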
# Kir21 inh: inhibitors of mouse Kir2.1 inward-rectifier potassium channel | Inward rectifier potassium channel 2 (Mus musculus), P35561 | HEK293-Kir2.1, FluxOR thallium flux fluorescence; active compounds read low | B-score at 10 µM | 310,000 tested, 0.85% active | AID 1672, 2009;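 active means fluorescence ratio B-score at or below minus 3 SD of library scores, with starting-brightness B-score within 2 SD, cut at about -4.2 in these data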;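 further: channel flux triggered by added potassium and thallium sulfate stimulus; B-score of peak minus minimum fluorescence over baseline after thallium stimulus; more negative B-score means stronger Kir2.1 block with less thallium influx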
# Target sequence (P35561 whole entry, looked up): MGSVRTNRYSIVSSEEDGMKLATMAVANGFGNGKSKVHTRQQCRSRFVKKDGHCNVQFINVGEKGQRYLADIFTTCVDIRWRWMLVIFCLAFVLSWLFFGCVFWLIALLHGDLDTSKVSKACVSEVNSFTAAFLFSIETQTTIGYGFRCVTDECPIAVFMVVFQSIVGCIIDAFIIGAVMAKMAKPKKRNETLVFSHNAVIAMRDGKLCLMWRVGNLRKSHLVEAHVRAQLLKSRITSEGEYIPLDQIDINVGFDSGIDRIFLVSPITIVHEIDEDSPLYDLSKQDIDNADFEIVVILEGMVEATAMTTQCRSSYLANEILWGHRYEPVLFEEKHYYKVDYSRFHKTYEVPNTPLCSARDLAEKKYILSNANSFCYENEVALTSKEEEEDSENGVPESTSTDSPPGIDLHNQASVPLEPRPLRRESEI
# KCNK9 block conf: KCNK9 potassium channel inhibitors, confirmation, HEK293 cells, thallium flux, duplicate; inhibition, % at 10 µM; FluxOR thallium flux fluorescence; shares compounds with KCNK9 inh; 4,900 tested, 43% active;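 active means thallium signal inhibited by more than 5 SD of the compound-free buffer control wells, on both duplicate plates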
# Kir2-1 spec: mouse Kir2.1 channel inhibition, confirmation, selectivity assay for KCNK9 modulator project, cell-based, HEK293, thallium flux; shares compounds with KCNK9 inh; Kir2.1 cells, FluxOR thallium flux fluorescence; inhibition, % at 10 µM; 4,900 tested, 4% active; AID 492993, 2010;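 active means thallium signal drop more than 5 SD beyond the mean of the no-compound control wells, seen in both duplicate plates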;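 further: signal is fluorescence rise after thallium addition divided by baseline fluorescence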
# HEK293 Tl ctr: thallium flux in non-induced HEK293 cells, confirmation, counter-screen for KCNK9 inhibitor project, cell-based, second counter screen, non-induced KCNK9-HEK293; shares compounds with KCNK9 inh; FluxOR thallium flux; inhibition, % at 10 µM; 4,900 tested, 40% active; AID 492997, 2010;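 active means thallium signal drop beyond 5 SD of the untreated control mean, on both duplicate plates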
# KCNK3 inh conf: retest of human KCNK3 channel inhibitors, confirmation, CHO cells, FluxOR thallium flux, triplicate; 2,400 tested, 99% active; AID 651638, 2012; ratio percent of control, % at 10 µM; shares compounds with KCNK3 block; FluxOR fluorescence; 0% buffer, 100% carvedilol maximal block;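 active means ratio percent of control, averaged over triplicates, above buffer control mean plus 5 SD, cut at about 64% in these data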;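 further: ratio is the fluorescence rise from min to max over baseline after thallium stimulus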
# KCNK3 noninduced: thallium flux inhibition in non-induced cells, primary screen, counter-screen for KCNK3 inhibitor project, cell-based, non-induced KCNK3 line, FluxOR thallium, triplicate. non-induced KCNK3 parental cells; active compounds read low. 2,400 tested, 40% active. thallium flux ratio (lower = more inhibition) at 10 µM. shares compounds with KCNK3 block. AID 651747, 2012;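 active means thallium flux ratio, averaged over three wells, more than 5 SD below the buffer control mean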;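 further: host cells are CHO cells without KCNK3 induction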
# A number is an active result; 0 = inactive; - = no result given.
SMILES,hERG rescue,KCNK9 inh,KCNK3 block,KCNQ1 inh,KCNQ1 act,Kir21 inh,KCNK9 block conf,Kir2-1 spec,HEK293 Tl ctr,KCNK3 inh conf,KCNK3 noninduced
CCOC(=O)c1c(NC(=O)CSc2nnc(C)s2)sc2c1CCCCC2,0,-9.4,-9.8,0,0,0,37%,0,48%,121,0.16
COC(=O)c1ccc(COc2ccccc2/C=C(\C#N)C(=O)Nc2ccccc2C)cc1,0,0,0,0,0,0,-,-,-,-,-
CCCCN(CCCC)CC(O)COc1ccccc1C(=O)Nc1ccccc1 (centres undefined),0,-11,-10,0,0,0,50%,0,40%,112,0
CCOc1ccc(NC(=O)CSc2nc3ccccc3nc2N2CCCC2)cc1,0,0,0,0,0,0,-,-,-,-,-
Cc1cccc(N2CCN(C3CCCCC3NS(=O)(=O)c3ccccc3)CC2C)c1 (centres undefined),0,-15.5,-9.25,0,0,0,44.0%,0,45.0%,115.0,0.153
CCCCCC(=O)N1CCCC(c2nc(-c3ccc(OC)cc3)no2)C1 (centres undefined),0,0,0,0,0,0,0,0,0,-,-
S=C(Nc1cccc2ccccc12)NC1CCCCC1,0,0,0,0,0,0,-,-,-,-,-
Cc1[nH]n(-c2ccc(Br)cc2)c(=O)c1/C=N/NC(=O)c1ccccc1,0,0,0,0,0,0,0,0,0,-,-
COc1cc(C2Nc3ccccc3C(=O)N2c2ccccc2)c(Br)cc1OCC(=O)O (centres undefined),0,0,0,0,0,0,-,-,-,-,-
COC(=O)c1nn(-c2ccccc2)c(-c2ccccc2)c1C(=O)c1ccccc1,0,-9.41,-8.86,0,0,0,48.0%,0,0,106.3,0
O=c1c2c(ncn2C2CCCC2)n(Cc2ccccc2)c(=O)n1CCOc1ccccc1,0,0,0,0,0,0,0,0,0,-,-
CC(Sc1n[nH]c(-c2cccs2)n1)C(=O)N1CCCC1 (centres undefined),-,-,0,-,-,-,-,-,-,-,-
CC/C(=N/N=C(/CC)c1ccc(O)cc1)c1ccc(O)cc1,0,-15,-9.6,0,0,0,56%,0,30%,92,0
CC/C(=C/c1sc2ccccc2[n+]1CC)SC,0,0,0,0,0,0,-,-,-,-,-
CC(C)CC(c1nnnn1Cc1cccs1)N1CCN(c2nc3ccccc3s2)CC1 (centres undefined),0,-12,-10,0,0,0,38%,0,0,129,0.12
COc1ccc2[nH]c(C)c(CCN(Cc3cccs3)C(=S)Nc3ccccc3)c2c1,0,-11,-13,0,0,0,38%,0,34%,130,0.13
Cc1c(Cl)cccc1-n1nnnc1-c1cccs1,0,-9.3,-11,0,0,0,44%,0,32%,108,0
CCCCn1c(C2CCCCC2)nc2cc3[nH]c(=O)c(C(C)C)nc3cc21,0,0,0,0,0,0,-,-,-,-,-
C=CCSc1nc(N)c(C(=O)Nc2ccccc2OC)cc1C(=O)Nc1ccccc1,0,-8.7,-11,0,0,0,27%,0,0,107,0
CCOC(=O)c1nc(N2CCN(C(=O)OCC)CC2)c2c3c(sc2n1)CCCC3,0,0,0,0,0,0,-,-,-,-,-
COc1ccc(-n2c(C)nc(N)c2C(=O)c2ccccc2)cc1,0,0,0,0,0,0,-,-,-,-,-
Cc1nn(Cc2ccc(C(=O)Nc3ccc(C(=O)OC(C)C)cc3)o2)c(C)c1Cl,0,-10.3,-9.53,0,0,0,56.0%,0,0,107.3,0
CC(C)S(=O)(=O)c1csc(NC(=O)Nc2cc(Cl)ccc2Cl)c1Cl,0,-8.19,-11.4,0,0,0,54.0%,0,38.5%,139.0,0.142
CCc1ccc(-c2cc(C)no2)cc1S(=O)(=O)N1CCOc2ccccc21,0,-12,-15,0,0,0,38%,0,42%,125,0.14
CCN(C(=O)CN1C(=O)COc2ccc(S(=O)(=O)N3CCCCCC3)cc21)c1cccc(C)c1,0,-12,-8.8,0,0,0,44%,0,24%,120,0
SMILES,hERG rescue,KCNK9 inh,KCNK3 block,KCNQ1 inh,KCNQ1 act,Kir21 inh,KCNK9 block conf,Kir2-1 spec,HEK293 Tl ctr,KCNK3 inh conf,KCNK3 noninduced
COc1ccc(N(CCCN2C(=O)c3cccc4cccc(c34)C2=O)C(=O)c2cccnc2)cc1,0,0,0,0,0,0,0,0,0,-,-
Cn1nc(-c2ccccc2)c(-c2nc(-c3cccc(Cl)c3)no2)c1Cl,0,-9.6,-8.8,0,0,0,33%,0,30%,103,0
CCCCCCCCCC[n+]1cccc2c3ccccc3ccc21,0,-15,0,0,0,-9.1,73%,0,36%,72,0
CC(C)c1ccc(NC(=O)COC(=O)C2CC3C=CC2C3)cc1 (centres undefined),-,-,0,-,-,-,-,-,-,-,-
CCc1cccc(CC)c1NC(=O)c1cccc(NC(=O)c2ccccc2)c1,0,-8.6,0,0,0,0,64%,0,0,81,0
NC(=S)N/N=C\c1c(OCc2ccccc2Cl)ccc2ccccc12,0,-10,-9.5,0,0,0,46%,0,0,101,0
